From ChEMBL document CHEMBL4371075, “α-Amino Diphenyl Phosphonates as Novel Inhibitors of Escherichia coli ClpP Protease” (J Med Chem, 2019)
The source made the active and inactive calls. The calls are words filed in the database; no cut-off is given here.

What was measured:
[1] = target: ATP-dependent Clp protease proteolytic subunit (Escherichia coli (strain K12), UniProt P0A6G7); assay: Inhibition of Escherichia coli C-terminal His6-tagged ClpP expressed Escherichia coli SG1146a using Suc-LY-AMC as substrate preincubated for 10 mins followed by substrate addition and measured over 1 hr by fluorescence assay
In short: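 ClpP at 625 nM with compound serial dilutions (1:3 or 1:2) in 100 mM NaCl, 100 mM Hepes pH 7.5, 0.05% Brij 35, preincubated 10 min at 30 °C. Suc-LY-AMC added (75 µM), fluorescence (ex 350/em 435 nm) tracked 1 h at 30 °C against DMSO vehicle (2% v/v).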

[2] = target: ATP-dependent Clp protease proteolytic subunit (Escherichia coli (strain K12)) (UniProt P0A6G7); assay: Inhibition of Escherichia coli C-terminal His6-tagged ClpP expressed Escherichia coli SG1146a at 200 uM using Suc-LY-AMC as substrate preincubated for 10 mins followed by substrate addition and measured over 1 hr by fluorescence assay relative to control
In short: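 E. coli ClpP (625 nM) in 100 mM NaCl, 100 mM Hepes pH 7.5, 0.05% Brij 35, preincubated with compound (200 µM final, triplicates) 10 min at 30 °C. Suc-LY-AMC added (75 µM), fluorescence (ex 350/em 435 nm) followed over 1 h at 30 °C. Inhibition relative to 2% DMSO vehicle; Z-LY-CMK (200 µM) positive control; plates valid at Z' > 0.6.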

HeLa = assay: Cytotoxicity against human HeLa cells after 48 hrs by CellTiter-Glo assay; format: cell-based
In short: (§1)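 Human cells seeded (2000 cells/well; A549 500 cells/well), 24 h at 37 °C, 5% CO2, then compounds added (final DMSO 1%), 1:3 dilution series from 100 µM, 48 h exposure. ATP read by CellTiter-Glo luminescence relative to DMSO-treated cells; DMSO (1%) negative and valinomycin (10 µM) positive controls; plates accepted at Z' > 0.5.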

HepG2 = assay: Cytotoxicity against human HepG2 cells after 48 hrs by CellTiter-Glo assay; format: cell-based; conditions: HepG2, 48 h; in short: as §1
A549 = assay: Cytotoxicity against human A549 cells after 48 hrs by CellTiter-Glo assay; format: cell-based; conditions: A549, 48 h; in short: as §1
alpha-chymotrypsin = alpha-chymotrypsin (Bos taurus, UniProt P00766); assay: Inhibition of bovine alpha-chymotrypsin assessed as residual activity at 200 uM relative to control; conditions: cattle, read-out: Activity
In short: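 Bovine α-chymotrypsin (40 nM) with compound at 200 µM and Suc-LY-AMC (100 µM) in 150 mM NaCl, 10 mM CaCl2, 50 mM Tris-HCl, 0.05% Brij 35. AMC fluorescence read-out; residual activity relative to control without compound.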

Escherichia coli [3] = assay: Growth inhibition of tolC-deficient Escherichia coli JW5503 at 100 uM measured after 24 hrs relative to control; format: functional; conditions: JW5503, 24 h, read-out: GI
In short: (§2)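 Single colony in saline, adjusted in MHB; final inoculum 5x10^5 CFU/mL, compound 100 µM in triplicate, 2% DMSO and ciprofloxacin controls. 37 °C, 500 rpm shaking; OD600 at time 0 and later time points to quantify growth.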

Escherichia coli [4] = assay: Growth inhibition of wild-type Escherichia coli BW25113 at 50 uM measured after 24 hrs in presence of efflux pump substrate PAbetaN relative to control; format: functional; conditions: BW25113, 24 h, read-out: GI
In short: (§3)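 E. coli BW25-113 wild type or ΔclpP JW0427-1 grown with compound (50 µM) plus efflux pump substrate PAβN (25 µg/ml); growth inhibition read as OD600 at 24 h, 37 °C with shaking.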

Escherichia coli [5] = assay: Growth inhibition of ClpP-deficient Escherichia coli JW0427-1 at 50 uM measured after 24 hrs in presence of efflux pump substrate PAbetaN relative to control; format: functional; conditions: JW0427-1, 24 h, read-out: GI; in short: as §3
[6] = system: Escherichia coli ClpP (C-terminal His6-tagged); assay: Selectivity index, ratio of EC50 for human A549 cells to IC50 for Escherichia coli C-terminal His6-tagged ClpP expressed Escherichia coli SG1146a; format: toxicity; conditions: read-out: Selectivity Index
[7] = target: ATP-dependent Clp protease proteolytic subunit (Escherichia coli (strain K12)) (UniProt P0A6G7); assay: Reversible binding affinity to Escherichia coli C-terminal His6-tagged ClpP expressed Escherichia coli SG1146a up to 320 uM measured after cessation of compound treatment by SPR analysis
In short: (§4)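 His-tagged E. coli ClpP amine-coupled to chip (80 µg/mL in 10 mM sodium acetate pH 4). Running buffer 150 mM NaCl, 10 mM Hepes, 3 mM EDTA, 0.05% Tween-20, 3.2% DMSO; 20 µL/min, 6 min injection, up to 300 s dissociation; 2.5–320 µM range. Reference-channel subtracted, DMSO/bulk-shift corrected; return to baseline after injection end judged.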

Escherichia coli [8] = assay: Growth inhibition of wild-type Escherichia coli BW25113 at 100 uM measured at 1 hr time interval for 15 to 24 hrs; format: functional, organism-based
In short: (§5)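 E. coli BW25-113 and isogenic ΔclpP JW0427-1, grown overnight in MHB, diluted 1:100 in M9 + 10 mM glucose to OD600 ~0.3; assayed at OD600 0.1 with compound 100 µM, with or without DPTA NONOate (2 mM) for NO stress. 37 °C, 500 rpm; OD600 hourly for 15 or 24 h; mean of three independent experiments ± standard deviation.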

Escherichia coli [9] = assay: Growth inhibition of wild-type Escherichia coli BW25113 at 100 uM under nitric oxide stress condition measured at 1 hr time interval for 15 to 24 hrs in presence of DPTA NONOate; format: functional, organism-based; in short: as §5
Escherichia coli [10] = assay: Growth inhibition of ClpP-deficient Escherichia coli JW0427-1 at 100 uM measured at 1 hr time interval for 15 to 24 hrs; format: functional, organism-based; in short: as §5
Escherichia coli [11] = assay: Growth inhibition of ClpP-deficient Escherichia coli JW0427-1 at 100 uM under nitric oxide stress condition measured at 1 hr time interval for 15 to 24 hrs in presence of DPTA NONOate; format: functional, organism-based; in short: as §5
[12] = target: ATP-dependent Clp protease proteolytic subunit (Escherichia coli (strain K12)) (UniProt P0A6G7); assay: Reversible binding affinity to Escherichia coli C-terminal His6-tagged ClpP expressed Escherichia coli SG1146a up to 80 uM measured after cessation of compound treatment by SPR analysis; in short: as §4
Staphylococcus aureus = assay: Growth inhibition of Staphylococcus aureus ATCC 29213 at 100 uM measured after 24 hrs relative to control; format: functional; conditions: ATCC 29213, 24 h, read-out: GI; in short: as §2

Chain of ATP-dependent Clp protease proteolytic subunit (Escherichia coli (strain K12)) (P0A6G7 whole entry): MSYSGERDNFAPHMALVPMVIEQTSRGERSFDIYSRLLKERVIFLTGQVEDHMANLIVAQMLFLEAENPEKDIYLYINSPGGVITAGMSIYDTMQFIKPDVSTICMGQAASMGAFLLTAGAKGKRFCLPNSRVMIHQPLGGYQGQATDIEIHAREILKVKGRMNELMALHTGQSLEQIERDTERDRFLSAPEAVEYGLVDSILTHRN
Chain of ATP-dependent Clp protease proteolytic subunit (P0A6G7 whole entry): as above

SMILES | IC50 [1] | inhibition [2] | EC50 (HeLa) | EC50 (HepG2) | EC50 (A549) | activity at 200 µM (alpha-chymotrypsin) | inhibition of growth at 100 µM (Escherichia coli [3]) | inhibition of growth at 50 µM (Escherichia coli [4]) | inhibition of growth at 50 µM (Escherichia coli [5]) | selectivity ratio [6] | Activity [7] | growth inhibition (GI) (Escherichia coli [8]) | growth inhibition (GI) (Escherichia coli [9]) | growth inhibition (GI) (Escherichia coli [10]) | growth inhibition (GI) (Escherichia coli [11]) | Activity [12] | inhibition of growth at 100 µM (Staphylococcus aureus)
C[C@H](NC(=O)[C@H](CO)NC(=O)c1cccs1)C(=O)NC(Cc1ccc(NC(=N)N)cc1)P(=O)(Oc1ccccc1)Oc1ccccc1 (some centres undefined) | 49.5 µM | 90% | ≥ 100 µM | ≥ 100 µM | ≥ 100 µM | ≥ 100% | – | – | – | – | – | – | – | – | – | – | –
COc1cccc(C(NC(=O)OCc2ccccc2)P(=O)(Oc2ccccc2)Oc2ccccc2)n1 (centres undefined) | 38 µM | 100% | ≥ 100 µM | ≥ 100 µM | ≥ 100 µM | ≥ 100% | – | – | – | – | – | – | – | – | – | – | –
N=C(N)c1ccc2cc(C(NC(=O)OCc3ccccc3)P(=O)(Oc3ccccc3)Oc3ccccc3)ccc2c1 (centres undefined) | 79.7 µM | 81% | 19.9 µM | 28.3 µM | 25.6 µM | ≥ 100% | 98.9% | 98.5% | 99.4% | – | – | – | – | – | – | – | –
COC(=O)NC(c1ccc(C(=N)N)cc1)P(=O)(Oc1ccccc1)Oc1ccccc1 (centres undefined) | 48.1 µM | 93% | ≥ 100 µM | ≥ 100 µM | ≥ 100 µM | ≥ 100% | – | – | – | – | – | – | – | – | – | – | –
Nc1ccc(C(NC(=O)OCc2ccccc2)P(=O)(Oc2ccccc2)Oc2ccccc2)cc1 (centres undefined) | 39.8 µM | 96% | ≥ 100 µM | ≥ 100 µM | 57.8 µM | ≥ 100% | – | – | – | < 10 | – | – | – | – | – | – | –
O=C(NC(c1ccc(NC(=O)C(F)(F)F)cc1)P(=O)(Oc1ccccc1)Oc1ccccc1)OCc1ccc2c(c1)OCO2 (centres undefined) | 8.2 µM | 93% | ≥ 100 µM | ≥ 100 µM | 41.5 µM | 46% | – | – | – | < 10 | Active | – | – | – | – | – | –
O=C(NC(Cc1ccc(C(F)(F)F)cc1)P(=O)(Oc1ccccc1)Oc1ccccc1)OCc1ccccc1 (centres undefined) | 14.2 µM | 100% | ≥ 100 µM | ≥ 100 µM | ≥ 100 µM | 93.9% | – | – | – | – | – | – | – | – | – | – | –
O=C(NC(c1c[nH]c2ccc(Cl)cc12)P(=O)(Oc1ccccc1)Oc1ccccc1)OCc1ccccc1 (centres undefined) | 100 µM | 88% | 19.9 µM | 10.5 µM | 5.9 µM | ≥ 100% | – | – | – | – | – | – | – | – | – | – | –
O=C(NC(CCc1ccc([N+](=O)[O-])cc1)P(=O)(Oc1ccccc1)Oc1ccccc1)OCc1ccccc1 (centres undefined) | 13.1 µM | 100% | ≥ 100 µM | ≥ 100 µM | ≥ 100 µM | ≥ 100% | – | – | – | – | – | – | – | – | – | – | –
CN(C)c1ccc(C(NC(=O)OCc2ccccc2)P(=O)(Oc2ccccc2)Oc2ccccc2)cc1 (centres undefined) | 0.6 µM | 100% | ≥ 100 µM | 28.4 µM | 65.6 µM | ≥ 100% | – | – | – | – | Active | – | – | – | – | – | –
Nc1cccc(C(NC(=O)OCc2ccccc2)P(=O)(Oc2ccccc2)Oc2ccccc2)c1 (centres undefined) | 0.5 µM | 100% | ≥ 100 µM | 23.8 µM | 27.5 µM | 17.9% | – | – | – | – | Active | inactive | Active | inactive | inactive | – | –
O=C(NC(c1ccc(N2CCNCC2)cc1)P(=O)(Oc1ccccc1)Oc1ccccc1)OCc1ccccc1 (centres undefined) | 0.6 µM | 100% | 8.6 µM | 1.1 µM | 0.4 µM | ≥ 100% | 69.9% | – | – | – | – | – | – | – | – | Active | –
N=C(N)N1CC(C(NC(=O)OCc2ccccc2)P(=O)(Oc2ccccc2)Oc2ccccc2)C1 (centres undefined) | 71.3 µM | 100% | ≥ 100 µM | ≥ 100 µM | ≥ 100 µM | ≥ 100% | 99% | – | – | – | – | – | – | – | – | – | 99.9%
